Test results as given in ChEMBL document CHEMBL3272012, “5-(Tetradecyloxy)-2-furancarboxylic acid and related hypolipidemic fatty acid-like alkyloxyarylcarboxylic acids” (J Med Chem, 1977).

How the values were obtained:
Rattus norvegicus [1] = test: Increase in liver weight in Wistar rat at 444 umol/kg/day administered through diet for 10 days; format: ADME, organism-based; settings: in vivo, po, 240 h
Rattus norvegicus [2] = test: Hypolipidemic activity in Wistar rat assessed as reduction in plasma cholesterol level at 444 umol/kg/day administered through diet for 10 days; format: functional; settings: 240 h
In short: (§1)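 Young male Wistar rats, 170-190 g initial weight, groups of six, given compound mixed thoroughly into Purina Lab Chow ad libitum for 4 or 10 days as stated. Daily dose calculated from food consumption and body weight. Bled by cardiac puncture at end of treatment; plasma cholesterol measured by automated procedure. Expressed as percent reduction versus simultaneous untreated control group; Student's t test.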

Rattus norvegicus [3] = test: Hypolipidemic activity in Wistar rat assessed as reduction in plasma triglyceride level at 444 umol/kg/day administered through diet for 10 days; format: functional; settings: 240 h
Rattus norvegicus [4] = test: Increase in cholesterol level in Wistar rat liver at 444 umol/kg/day administered through diet for 10 days; format: ADME, organism-based; settings: in vivo, po, 240 h
Rattus norvegicus [5] = test: Increase in cholesterol level in Wistar rat liver at 439 umol/kg/day administered through diet for 10 days; format: ADME, organism-based; settings: in vivo, po, 240 h
Rattus norvegicus [6] = test: Increase in liver weight in Wistar rat at 461 umol/kg/day administered through diet for 4 days; format: ADME, organism-based; settings: in vivo, po, 96 h
Rattus norvegicus [7] = test: Hypolipidemic activity in Wistar rat assessed as reduction in plasma cholesterol level at 439 umol/kg/day administered through diet for 10 days; format: functional; settings: 240 h; in short: as §1
Rattus norvegicus [8] = test: Hypolipidemic activity in Wistar rat assessed as reduction in plasma cholesterol level at 461 umol/kg/day administered through diet for 4 days; format: functional; settings: 96 h; in short: as §1
Rattus norvegicus [9] = test: Hypolipidemic activity in Wistar rat assessed as reduction in plasma cholesterol level at 392 umol/kg/day administered through diet for 10 days; format: functional; settings: 240 h
In short: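 Young male Wistar rats, 170-190 g at start, in groups of six, given compound mixed into Purina Lab Chow ad libitum for 4 or 10 days as stated. Daily dose was calculated from food consumption and body weight. Plasma was taken by cardiac puncture at the end and cholesterol measured by automated procedure. Results are % reduction versus a concurrent untreated control group, with Student's t test.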

Rattus norvegicus [10] = test: Hypolipidemic activity in Wistar rat assessed as reduction in plasma triglyceride level at 392 umol/kg/day administered through diet for 10 days; format: functional; settings: 240 h
In short: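 Young male Wistar rats (170-190 g initial weight), groups of six, fed test compound mixed into Purina Lab Chow ad libitum; daily dose calculated from food consumption and body weight. Bled by cardiac puncture at end of treatment; plasma triglycerides measured by automated procedure. Results given as percent reduction versus a simultaneous untreated control group, with significance by Student's t test.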

Rattus norvegicus [11] = test: Increase in liver weight in Wistar rat at 439 umol/kg/day administered through diet for 10 days; format: ADME, organism-based; settings: in vivo, po, 240 h
In short: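 Male Wistar rats (170-190 g initial), groups of six, dosed via diet ad libitum for 4 or 10 days, daily dose from food consumption. Liver wet weight measured, expressed as g/100 g final body weight, compared with untreated controls run simultaneously.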

Rattus norvegicus [12] = test: Increase in liver weight in Wistar rat at 392 umol/kg/day administered through diet for 10 days; format: ADME, organism-based; settings: in vivo, po, 240 h
Rattus norvegicus [13] = test: Hypolipidemic activity in Wistar rat assessed as reduction in plasma triglyceride level at 439 umol/kg/day administered through diet for 10 days; format: functional; settings: 240 h
In short: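 Young male Wistar rats (initial weight 170-190 g), groups of six, fed compound mixed into Purina Lab Chow ad libitum for 4 or 10 days; daily dose calculated from food consumption and body weight. Bled by cardiac puncture; plasma cholesterol and triglycerides by automated procedures; percent reduction versus simultaneous untreated controls, Student's t test.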

Rattus norvegicus [14] = test: Increase in cholesterol level in Wistar rat liver at 392 umol/kg/day administered through diet for 10 days; format: ADME, organism-based; settings: in vivo, po, 240 h
Rattus norvegicus [15] = test: Increase in cholesterol level in Wistar rat liver at 461 umol/kg/day administered through diet for 4 days; format: ADME, organism-based; settings: in vivo, po, 96 h
Rattus norvegicus [16] = test: Hypolipidemic activity in Wistar rat assessed as reduction in plasma triglyceride level at 461 umol/kg/day administered through diet for 4 days; format: functional; settings: 96 h
Rattus norvegicus [17] = test: Increase in cholesterol level in Wistar rat liver at 460 umol/kg/day administered through diet for 10 days; format: ADME, organism-based; settings: in vivo, po, 240 h
Rattus norvegicus [18] = test: Increase in liver weight in Wistar rat at 460 umol/kg/day administered through diet for 10 days; format: ADME, organism-based; settings: in vivo, po, 240 h
Rattus norvegicus [19] = test: Hypolipidemic activity in Wistar rat assessed as reduction in plasma triglyceride level at 496 umol/kg/day administered through diet for 4 days; format: functional; settings: 96 h
Rattus norvegicus [20] = test: Increase in liver weight in Wistar rat at 496 umol/kg/day administered through diet for 4 days; format: ADME, organism-based; settings: in vivo, po, 96 h
Rattus norvegicus [21] = test: Hypolipidemic activity in Wistar rat assessed as reduction in plasma cholesterol level at 496 umol/kg/day administered through diet for 4 days; format: functional; settings: 96 h; in short: as §1
Rattus norvegicus [22] = test: Hypolipidemic activity in Wistar rat assessed as reduction in plasma cholesterol level at 460 umol/kg/day administered through diet for 10 days; format: functional; settings: 240 h; in short: as §1
Rattus norvegicus [23] = test: Increase in cholesterol level in Wistar rat liver at 496 umol/kg/day administered through diet for 4 days; format: ADME, organism-based; settings: in vivo, po, 96 h
Rattus norvegicus [24] = test: Hypolipidemic activity in Wistar rat assessed as reduction in plasma triglyceride level at 460 umol/kg/day administered through diet for 10 days; format: functional; settings: 240 h
Rattus norvegicus [25] = test: Increase in liver weight in Wistar rat at 470 umol/kg/day administered through diet for 4 days; format: ADME, organism-based; settings: in vivo, po, 96 h
Rattus norvegicus [26] = test: Hypolipidemic activity in Wistar rat assessed as reduction in plasma triglyceride level at 470 umol/kg/day administered through diet for 4 days; format: functional; settings: 96 h
Rattus norvegicus [27] = test: Increase in cholesterol level in Wistar rat liver at 470 umol/kg/day administered through diet for 4 days; format: ADME, organism-based; settings: in vivo, po, 96 h
Rattus norvegicus [28] = test: Hypolipidemic activity in Wistar rat assessed as reduction in plasma cholesterol level at 428 umol/kg/day administered through diet for 10 days; format: functional; settings: 240 h; in short: as §1
Rattus norvegicus [29] = test: Hypolipidemic activity in Wistar rat assessed as reduction in plasma cholesterol level at 470 umol/kg/day administered through diet for 4 days; format: functional; settings: 96 h; in short: as §1
Rattus norvegicus [30] = test: Hypolipidemic activity in Wistar rat assessed as reduction in plasma triglyceride level at 428 umol/kg/day administered through diet for 10 days; format: functional; settings: 240 h

CCCCCCCCCCCOc1ccc(C(=O)OC)cc1
Activity (Rattus norvegicus [1]): 23% | inhibition in vivo at 444 µmol/kg (Rattus norvegicus [2]): 45% | inhibition in vivo at 444 µmol/kg (Rattus norvegicus [3]): 88% | Activity (Rattus norvegicus [4]): 41%

CCCCCCCCCCCCCCOc1ccc(C(=O)OCC)cc1
Activity (Rattus norvegicus [5]): 3% | Activity (Rattus norvegicus [6]): 16% | inhibition in vivo at 439 µmol/kg (Rattus norvegicus [7]): 24% | inhibition in vivo at 461 µmol/kg (Rattus norvegicus [8]): 23% | inhibition in vivo at 392 µmol/kg (Rattus norvegicus [9]): 33% | inhibition in vivo at 392 µmol/kg (Rattus norvegicus [10]): 61% | Activity (Rattus norvegicus [11]): 10% | Activity (Rattus norvegicus [12]): 2% | inhibition in vivo at 439 µmol/kg (Rattus norvegicus [13]): 54% | Activity (Rattus norvegicus [14]): 0% | Activity (Rattus norvegicus [15]): 20% | inhibition in vivo at 461 µmol/kg (Rattus norvegicus [16]): 42%

CCCCCCCCCCCCCOc1ccc(C(=O)OC)cc1
Activity (Rattus norvegicus [17]): 6% | Activity (Rattus norvegicus [18]): 20% | inhibition in vivo at 496 µmol/kg (Rattus norvegicus [19]): 31% | Activity (Rattus norvegicus [20]): 20% | inhibition in vivo at 496 µmol/kg (Rattus norvegicus [21]): 27% | inhibition in vivo at 460 µmol/kg (Rattus norvegicus [22]): 25% | Activity (Rattus norvegicus [23]): 9% | inhibition in vivo at 460 µmol/kg (Rattus norvegicus [24]): 70%

CCCCCCCCCCCCOc1ccc(C(=O)O)cc1
Activity (Rattus norvegicus [25]): 22% | inhibition in vivo at 470 µmol/kg (Rattus norvegicus [26]): 58% | Activity (Rattus norvegicus [27]): 22% | inhibition in vivo at 428 µmol/kg (Rattus norvegicus [28]): 16% | inhibition in vivo at 470 µmol/kg (Rattus norvegicus [29]): 33% | inhibition in vivo at 428 µmol/kg (Rattus norvegicus [30]): 31%
